We go through one molecule from ChEMBL document CHEMBL5705902, “Role of G Protein-Coupled Receptor Kinases 2 and 3 in μ-Opioid Receptor Desensitization and Internalization” (Mol Pharmacol, 2015).

Assay [1] concerns the target Mu-type opioid receptor (Rattus norvegicus) (UniProt P33535). Briefly: Inhibition of MOPr desensitization in wistar rat LC neuron cells assessed as reduction in the Met-Enk induced desensitization incubated for 15 mins before. In kind it is functional, cell-based. The conditions noted are these: dose 3-30 µM. Put shortly: (§1)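 Whole-cell patch clamp of GIRK currents in locus coeruleus slices from male Wistar rats (5–8 weeks). Inhibitor was given at least 15 min before and during the agonist, all drugs by superfusion. Percent desensitization was taken over 10 min of opioid agonist application. Met-Enk n = 5, endomorphin-2 n = 6; ANOVA.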

For assay [2] the target is unchanged. The experiment in a line: Inhibition of MOPr desensitization in wistar rat LC neuron cells assessed as reduction in the endomorphin-2 induced desensitization at 30 uM incubated for 15 mins before. In kind it is functional, cell-based. In short, it runs like this: as §1
For assay [3] the target is unchanged. Briefly: Inhibition of MOPr desensitization in wistar rat LC neuron cells assessed as reduction in the Met-Enk induced desensitization at 30 uM incubated for 15 mins before in the presence of SP600125. The format is functional, cell-based.
For assay [4] the target is unchanged. The experiment in a line: Inhibition of HA-tagged rat MOPr in HEK293 cells assessed as DAMGO induced MOPr phosphorylation at Ser375 level at 3 uM preincubated for 30 mins by western blot analysis. In kind it is functional, cell-based. In short, it runs like this: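 Serum-starved HEK 293 cells stably expressing HA-rat MOPr were pretreated with inhibitor for 30 min, then DAMGO 10 μM for 5 min. Receptor was enriched on WGA-agarose overnight at 4°C and blotted for pSer375. Densitometry was done in duplicate and normalized to total HA-MOPr; n = 3.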
On the technique in general: Immunoblotting shows a protein as a band on a membrane.

Assay [5] shares this target. The experiment in a line: Inhibition of HA-tagged rat MOPr in HEK293 cells assessed as prevention in DAMGO induced MOPr phosphorylation at Thr370 level at 30 uM preincubated for 30 mins by western blot analysis. The format is functional, cell-based.
Assay [6] has the same target. The experiment in a line: Inhibition of HA-tagged rat MOPr in HEK293 cells assessed as reduction in DAMGO induced MOPr internalization level at 30 uM preincubated for 30 mins by ELISA method. The format is functional, cell-based. Put shortly: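 Surface HA-MOPr in HEK 293 cells was prelabeled with anti-HA for 1 h at 4°C, then inhibitor (3 or 30 μM) was given for 30 min at 37°C, then DAMGO 10 μM at 37°C. Surface receptor was measured by ELISA and normalized to cells not exposed to DAMGO; n = 3–4.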
On the technique in general: In an ELISA, binding on a coated surface is turned into a signal by an enzyme label.

For assay [7] the target is unchanged. Briefly: Inhibition of HA-tagged rat MOPr stably expressing in HEK293 cells assessed as increase in DAMGO-induced ERK1/2 phosphorylation level at 3 to 30 uM preincubated for 30 mins by westernblot analysis. The format is functional, cell-based. The conditions noted are these: dose 3-30 µM. In short, it runs like this: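 HEK 293 cells stably expressing HA-tagged rat MOPr were grown to 90% confluence and serum-starved 24 h. Inhibitor was added for 30 min, then DAMGO 10 μM for 5 min. pERK1/2 was measured by Western blot with ECL detection. Densitometry was done in duplicate, normalized to total ERK1/2 and expressed as % of maximal DAMGO response; n = 4.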

The target of assay [8] is Ribosomal protein S6 kinase alpha-5 (Homo sapiens) (UniProt O75582). Briefly: Inhibition of human MSK1 assessed as remaining activity at 1 uM in presence of 32ATP relative to control. In short, it runs like this:
(§2)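 Express panel of 52 purified human kinases run in vitro. Kinase activity was measured directly by a radioactive filter-binding assay with ³²ATP, at ATP levels at or below each kinase's calculated Km for ATP. The compound was tested at 1 μM. Each assay was run in duplicate, and activity is given as the mean percentage (with S.D.) of activity without inhibitor.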

Assay [9] has as its target Calcium/calmodulin-dependent protein kinase kinase 2 (Homo sapiens) (UniProt Q96RR4). The experiment in a line: Inhibition of human CAMKKb assessed as remaining activity at 1 uM in presence of 32ATP relative to control. Put shortly:
(§3)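 Express screen of 52 purified human kinases run as a radioactive filter-binding assay with 32ATP, at 1 μM inhibitor. ATP was at or below each kinase's calculated Km. Activity is given as percent of the activity without inhibitor. Run in duplicate; mean with S.D.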

The species named for assay [10] is Homo sapiens. The experiment in a line: Inhibition of human VEGFR assessed as remaining activity at 1 uM in presence of 32ATP relative to control. In short, it runs like this:
as §2

The target in assay [11] is Mitogen-activated protein kinase 1 (Homo sapiens) (UniProt P28482). Briefly: Inhibition of human ERK2 assessed as remaining activity at 1 uM in presence of 32ATP relative to control. In short, it runs like this: as §2
In assay [12] the target is RAC-alpha serine/threonine-protein kinase (Homo sapiens) (UniProt P31749). Briefly: Inhibition of human PKBa assessed as remaining activity at 1 uM in presence of 32ATP relative to control. Put shortly: as §2
In assay [13] the target is Casein kinase I isoform delta (Homo sapiens) (UniProt P48730). The experiment in a line: Inhibition of human CK1delta assessed as remaining activity at 1 uM in presence of 32ATP relative to control. In short, it runs like this: as §3
The target in assay [14] is Dual specificity mitogen-activated protein kinase kinase 1 (Homo sapiens) (UniProt Q02750). The experiment in a line: Inhibition of human MKK1 assessed as remaining activity at 1 uM in presence of 32ATP relative to control. Put shortly:
as §2

Assay [15] addresses Serine/threonine-protein kinase STK11 (Homo sapiens) (UniProt Q15831). Briefly: Inhibition of human LKB1 assessed as remaining activity at 1 uM in presence of 32ATP relative to control. Put shortly:
as §2

Assay [16] has as its target MAP/microtubule affinity-regulating kinase 3 (Homo sapiens) (UniProt P27448). Briefly: Inhibition of human MARK3 assessed as remaining activity at 1 uM in presence of 32ATP relative to control. Put shortly:
as §2

In assay [17] the target is Protein kinase C alpha type (Homo sapiens) (UniProt P17252). Briefly: Inhibition of human PKCalpha assessed as remaining activity at 1 uM in presence of 32ATP relative to control. In short, it runs like this:
as §2

For assay [18], the target named is Serine/threonine-protein kinase PAK 4 (Homo sapiens) (UniProt O96013). Briefly: Inhibition of human PAK4 assessed as remaining activity at 1 uM in presence of 32ATP relative to control. In short, it runs like this:
as §2

The target in assay [19] is Casein kinase 2 (Homo sapiens) (UniProt P67870+P68400+P19784+Q8NEV1). Briefly: Inhibition of human CK2 assessed as remaining activity at 1 uM in presence of 32ATP relative to control. The format is protein assay. In short, it runs like this: as §3
Assay [20] concerns the target Serine/threonine-protein kinase pim-1 (Homo sapiens) (UniProt P11309). Briefly: Inhibition of human PIM1 assessed as remaining activity at 1 uM in presence of 32ATP relative to control. Put shortly: as §2
The target in assay [21] is Dual specificity tyrosine-phosphorylation-regulated kinase 1A (Homo sapiens) (UniProt Q13627). Briefly: Inhibition of human DYRK1A assessed as remaining activity at 1 uM in presence of 32ATP relative to control. Put shortly:
as §3

Assay [22] is filed under the species Homo sapiens. Briefly: Inhibition of CAMKK (unknown origin) at 1 uM in presence of 32ATP relative to control. In short, it runs like this: as §3
The target of assay [23] is Mitogen-activated protein kinase; ERK1/ERK2 (Homo sapiens) (UniProt P27361+P28482). The experiment in a line: Inhibition of ERK1/2 (unknown origin) at 1 uM in presence of 32ATP relative to control. The format is protein assay. Put shortly:
as §3

Assay [24] has as its target Mu-type opioid receptor (Mus musculus) (UniProt P42866). Briefly: Inhibition of MOPr desensitization in C57BL/6J mouse LC neuron cells assessed as reduction in the Met-Enk induced desensitization at 3 uM incubated for 15 mins before.

Molecules are shown by their SMILES. The source made the active and inactive calls. The calls are words filed in the database; no cut-off is given here.

Mu-type opioid receptor (Rattus norvegicus), sequence (P33535 whole entry, the tested form may be a part): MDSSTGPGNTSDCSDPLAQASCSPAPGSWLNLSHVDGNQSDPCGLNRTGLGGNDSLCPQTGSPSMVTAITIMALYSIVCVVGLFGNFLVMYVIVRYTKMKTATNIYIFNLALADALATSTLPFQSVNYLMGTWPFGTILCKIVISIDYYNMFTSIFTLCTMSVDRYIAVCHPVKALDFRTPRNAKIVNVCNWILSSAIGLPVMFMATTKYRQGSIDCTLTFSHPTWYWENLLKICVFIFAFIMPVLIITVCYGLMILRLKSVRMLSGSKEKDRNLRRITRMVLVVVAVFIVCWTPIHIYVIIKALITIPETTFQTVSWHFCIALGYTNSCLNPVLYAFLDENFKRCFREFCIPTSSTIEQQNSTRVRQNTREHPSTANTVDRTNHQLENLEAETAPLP
Dual specificity mitogen-activated protein kinase kinase 1 (Homo sapiens), sequence (Q02750 whole entry): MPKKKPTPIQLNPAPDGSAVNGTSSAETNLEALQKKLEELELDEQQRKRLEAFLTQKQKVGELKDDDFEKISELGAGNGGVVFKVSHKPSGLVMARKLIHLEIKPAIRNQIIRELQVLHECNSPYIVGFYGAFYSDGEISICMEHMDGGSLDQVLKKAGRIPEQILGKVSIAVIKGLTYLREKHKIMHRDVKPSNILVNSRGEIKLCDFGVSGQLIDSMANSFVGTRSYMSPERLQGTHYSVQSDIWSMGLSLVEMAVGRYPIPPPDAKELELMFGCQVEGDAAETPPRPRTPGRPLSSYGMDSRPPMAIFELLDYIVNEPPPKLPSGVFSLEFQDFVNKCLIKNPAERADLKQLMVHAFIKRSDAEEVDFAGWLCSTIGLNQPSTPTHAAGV
Serine/threonine-protein kinase pim-1 (Homo sapiens), sequence (P11309 whole entry, looked up): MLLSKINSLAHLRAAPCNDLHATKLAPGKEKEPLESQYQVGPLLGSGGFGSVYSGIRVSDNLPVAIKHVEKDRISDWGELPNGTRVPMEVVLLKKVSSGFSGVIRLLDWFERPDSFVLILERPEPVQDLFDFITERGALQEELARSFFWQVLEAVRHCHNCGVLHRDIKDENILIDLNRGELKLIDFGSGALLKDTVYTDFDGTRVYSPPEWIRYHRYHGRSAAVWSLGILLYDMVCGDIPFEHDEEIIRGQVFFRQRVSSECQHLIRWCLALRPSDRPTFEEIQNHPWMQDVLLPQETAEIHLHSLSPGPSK
Calcium/calmodulin-dependent protein kinase kinase 2 (Homo sapiens), sequence (Q96RR4 2-588 limits assumed): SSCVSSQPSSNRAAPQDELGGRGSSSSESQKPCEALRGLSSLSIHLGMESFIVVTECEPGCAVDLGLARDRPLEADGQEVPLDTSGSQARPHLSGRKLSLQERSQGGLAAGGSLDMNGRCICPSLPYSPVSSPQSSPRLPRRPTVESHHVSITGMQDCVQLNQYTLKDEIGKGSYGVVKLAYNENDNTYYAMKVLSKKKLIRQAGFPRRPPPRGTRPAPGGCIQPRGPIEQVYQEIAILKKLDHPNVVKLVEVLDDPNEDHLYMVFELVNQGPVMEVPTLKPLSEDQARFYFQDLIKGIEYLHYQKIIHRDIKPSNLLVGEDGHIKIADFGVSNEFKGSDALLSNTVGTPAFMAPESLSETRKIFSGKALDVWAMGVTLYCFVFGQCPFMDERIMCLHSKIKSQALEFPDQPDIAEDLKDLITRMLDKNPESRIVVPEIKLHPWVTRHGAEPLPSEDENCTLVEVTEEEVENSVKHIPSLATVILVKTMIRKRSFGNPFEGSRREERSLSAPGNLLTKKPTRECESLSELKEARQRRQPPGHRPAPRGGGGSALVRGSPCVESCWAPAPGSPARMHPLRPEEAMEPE
Serine/threonine-protein kinase STK11 (Homo sapiens), sequence (Q15831 whole entry): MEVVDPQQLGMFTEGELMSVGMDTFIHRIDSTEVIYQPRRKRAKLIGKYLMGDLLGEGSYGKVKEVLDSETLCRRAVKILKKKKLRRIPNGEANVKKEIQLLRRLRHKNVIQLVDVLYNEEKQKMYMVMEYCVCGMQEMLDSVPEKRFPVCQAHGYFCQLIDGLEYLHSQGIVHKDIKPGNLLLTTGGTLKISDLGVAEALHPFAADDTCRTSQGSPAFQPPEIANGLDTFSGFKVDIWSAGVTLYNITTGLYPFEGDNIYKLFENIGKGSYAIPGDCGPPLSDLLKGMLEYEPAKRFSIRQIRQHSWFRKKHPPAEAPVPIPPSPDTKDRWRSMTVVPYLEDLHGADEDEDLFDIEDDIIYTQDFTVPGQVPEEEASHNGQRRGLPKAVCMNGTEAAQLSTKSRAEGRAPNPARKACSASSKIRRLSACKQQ
Casein kinase I isoform delta (Homo sapiens), sequence (P48730 whole entry, looked up, canonical isoform): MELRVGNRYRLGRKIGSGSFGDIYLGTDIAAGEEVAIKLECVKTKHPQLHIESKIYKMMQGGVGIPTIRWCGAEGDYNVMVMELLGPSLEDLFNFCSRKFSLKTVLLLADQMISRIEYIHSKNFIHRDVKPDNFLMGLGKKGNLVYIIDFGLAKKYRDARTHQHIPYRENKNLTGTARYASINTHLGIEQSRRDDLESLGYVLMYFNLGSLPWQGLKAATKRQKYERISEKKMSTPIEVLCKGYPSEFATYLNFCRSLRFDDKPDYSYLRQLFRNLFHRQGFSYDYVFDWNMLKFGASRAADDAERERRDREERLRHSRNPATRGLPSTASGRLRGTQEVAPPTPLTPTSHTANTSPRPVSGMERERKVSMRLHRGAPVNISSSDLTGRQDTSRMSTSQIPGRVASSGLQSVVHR
Ribosomal protein S6 kinase alpha-5 (Homo sapiens), sequence (O75582 whole entry, looked up): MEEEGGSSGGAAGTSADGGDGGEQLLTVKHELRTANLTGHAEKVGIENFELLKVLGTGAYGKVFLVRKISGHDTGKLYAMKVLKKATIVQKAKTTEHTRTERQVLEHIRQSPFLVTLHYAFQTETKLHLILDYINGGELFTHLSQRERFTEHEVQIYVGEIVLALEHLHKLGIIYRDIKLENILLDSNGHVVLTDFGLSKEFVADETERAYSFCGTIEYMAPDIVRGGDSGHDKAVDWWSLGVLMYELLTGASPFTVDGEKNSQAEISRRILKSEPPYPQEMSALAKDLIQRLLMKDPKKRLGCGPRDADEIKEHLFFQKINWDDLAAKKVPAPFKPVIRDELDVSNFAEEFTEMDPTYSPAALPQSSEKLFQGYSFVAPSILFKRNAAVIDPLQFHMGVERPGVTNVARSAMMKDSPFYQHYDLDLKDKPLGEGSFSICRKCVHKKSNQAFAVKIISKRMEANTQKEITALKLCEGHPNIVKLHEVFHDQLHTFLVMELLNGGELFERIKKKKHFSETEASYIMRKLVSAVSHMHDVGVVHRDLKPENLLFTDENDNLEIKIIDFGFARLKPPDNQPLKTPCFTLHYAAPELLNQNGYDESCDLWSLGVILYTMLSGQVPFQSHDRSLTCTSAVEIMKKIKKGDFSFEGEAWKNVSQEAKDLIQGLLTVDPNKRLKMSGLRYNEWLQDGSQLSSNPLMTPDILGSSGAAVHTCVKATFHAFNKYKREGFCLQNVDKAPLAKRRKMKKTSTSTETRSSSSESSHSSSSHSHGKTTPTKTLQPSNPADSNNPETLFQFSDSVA
MAP/microtubule affinity-regulating kinase 3 (Homo sapiens), sequence (P27448 whole entry, looked up): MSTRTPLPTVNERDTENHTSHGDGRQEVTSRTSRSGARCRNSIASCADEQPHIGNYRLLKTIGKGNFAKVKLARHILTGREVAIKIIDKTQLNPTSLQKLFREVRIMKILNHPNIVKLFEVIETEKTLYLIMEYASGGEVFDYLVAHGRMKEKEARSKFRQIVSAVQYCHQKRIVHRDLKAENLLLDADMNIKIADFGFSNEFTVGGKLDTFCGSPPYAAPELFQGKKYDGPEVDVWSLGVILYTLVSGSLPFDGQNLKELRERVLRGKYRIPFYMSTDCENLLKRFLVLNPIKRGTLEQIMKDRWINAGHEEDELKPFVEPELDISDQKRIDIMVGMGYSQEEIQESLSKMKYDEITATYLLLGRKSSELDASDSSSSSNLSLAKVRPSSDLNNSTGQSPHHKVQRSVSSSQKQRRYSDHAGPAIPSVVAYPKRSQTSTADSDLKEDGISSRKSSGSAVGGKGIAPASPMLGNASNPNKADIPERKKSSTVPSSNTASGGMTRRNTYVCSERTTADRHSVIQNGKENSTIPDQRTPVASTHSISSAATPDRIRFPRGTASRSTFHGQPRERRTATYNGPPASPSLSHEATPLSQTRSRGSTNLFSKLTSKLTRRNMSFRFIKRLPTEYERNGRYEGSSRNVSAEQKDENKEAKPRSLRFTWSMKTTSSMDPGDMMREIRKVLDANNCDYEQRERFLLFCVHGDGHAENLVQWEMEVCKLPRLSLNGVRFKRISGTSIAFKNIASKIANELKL

As to `Cn1c(CNc2cccc(C(=O)NCc3ccccc3C(F)(F)F)c2)nnc1-c1ccncc1`, the figures for the inhibition entry (in assay [1]; in the assay filed under Homo sapiens [22]; in assay [23]) were “Dose-Dependent Effect”, under 20% and under 20%, respectively. Moreover, the inhibition result in [2], in assay [4], in assay [5], in assay [6] and in [24] was “Active” throughout. Besides, the inhibition result in assay [3] and in [7] was “inactive” throughout. For the same molecule, the Activity in [8] was 10%; in assay [9], 69%; in the assay listed under Homo sapiens [10], 79%; in [11] it was 81%; in assay [12] it was 83%; in assay [13] it was 86%. Besides, the Activity was determined as 88% in [14]; 91% in assay [15]; 92% in assay [16]; 96% in assay [17]; 101% in assay [18]; 106% in [19]. The Activity came to 107% in assay [20] and 112% in assay [21].
